In ChEMBL document CHEMBL1155163, “Deoxyribonucleoside kinases activate nucleoside antibiotics in severely pathogenic bacteria” (Antimicrob Agents Chemother, 2007):
In brackets after ≈: the same amount, converted by molar mass. Activity calls are given as the source filed them. No cut-off for these calls is given here.

B1: Deoxyadenosine kinase (Staphylococcus aureus), Q0H0H0 (protein)
chain: MNNYGIPQNAIITIAGTVGVGKSTLTQALADKLNFKTSFENVEHNPYLDKFYSDFERWSFHLQIYFLAERFKEQKRMFEYGGGFVQDRSIYEDVDIFAKMHEEEGTMSKEDFKTYSDLFNAMVMTPYFPKPDVMIYLECNYDEVIDRIIERGREMEINTDPEYWKKLFKRYDDWINSFNACPVVRININEYDIHKDPESLNPMINKIARIIQTYRQVDTR
B2: Thymidine kinase (Staphylococcus aureus), Q0H0G9 (protein)
chain: MYETYHSGWIECITGSMFSGKSEELIRRLRRGIYAKQKVVVFKPAIDDRYHKEKVVSHNGNAIEAINISKASEIMTHDLTNVDVIGIDEVQFFDDEIVSIVEKLSADGHRVIVAGLDMDFRGEPFEPMPKLMAVSEQVTKLQAVCAVCGSSSSRTQRLINGKPAKIDDPIILVGANESYEPRCRAHHIVAPSDNNKEEL
B3: Deoxyguanosine kinase (Staphylococcus aureus), Q0H0G8 (protein)
chain: MNKPFIAIEGPIGVGKSSLAHKLSQTLDFYEEKEIITENPFLSDFYEDISKWSFQTEMFFLCNRYKQFQDVTQLNQGVVSDYHIHKNKIFAKNTLSSVEFQKFSKIYDILTEDMIMPNMIIFLDADLDVLKSRIAKRNRSFEHQIEDEYLLKLKKDYREYYESLQSNGSNVVLIDTTSIDFLKNEQDYEDILHIILPMIGDITNE

Columns and labels:
Escherichia coli [1] = assay: Antimicrobial activity against Escherichia coli ATCC 25922 after 20 hrs; assay type: functional; settings: ATCC 25922, 20 h
Summary of the method: (§1)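 Organisms taken from overnight Columbia blood agar, adjusted to McFarland 0.5 in 0.9% NaCl, diluted a further 10-fold, then spotted on Mueller-Hinton agar containing graded nucleoside analog concentrations. Incubated 20 h at 37°C. MIC is the lowest concentration fully inhibiting growth, judged visually.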

Streptococcus sp. [2] = assay: Antimicrobial activity against Streptococcus sp. 07941-1 after 20 hrs; assay type: functional; summary of the method: as §1
Streptococcus sp. [3] = assay: Antimicrobial activity against Streptococcus sp. 07706-1 after 20 hrs; assay type: functional; summary of the method: as §1
Streptococcus sp. [4] = assay: Antimicrobial activity against Streptococcus sp. 07686-2 after 20 hrs; assay type: functional; summary of the method: as §1
Staphylococcus aureus [5] = assay: Antimicrobial activity against Staphylococcus aureus ATCC 29213 after 20 hrs; assay type: functional; settings: ATCC 29213, 20 h; summary of the method: as §1
Staphylococcus aureus [6] = assay: Antimicrobial activity against Staphylococcus aureus CCM 885 after 20 hrs; assay type: functional; settings: CCM 885, 20 h; summary of the method: as §1
Escherichia coli [7] = assay: Antibacterial activity against […] kinase-deficient Escherichia coli KY895 expressing Staphylococcus aureus recombinant thymidine kinase; assay type: functional
Escherichia coli [8] = assay: Antibacterial activity against […] kinase-deficient Escherichia coli KY895 expressing Streptococcus pyogenes recombinant thymidine kinase; assay type: functional
Escherichia coli [9] = assay: Antibacterial activity against […] kinase-deficient Escherichia coli KY895 expressing Staphylococcus aureus recombinant deoxyadenosine kinase; assay type: functional
Escherichia coli [10] = assay: Antibacterial activity against […] kinase-deficient Escherichia coli KY895 expressing Staphylococcus aureus recombinant deoxyguanosine kinase; assay type: functional, organism-based
Escherichia coli [11] = assay: Antibacterial activity against […] kinase-deficient Escherichia coli KY895 expressing Streptococcus pyogenes recombinant deoxyadenosine kinase; assay type: functional
Streptococcus pyogenes [12] = assay: Antimicrobial activity against Streptococcus pyogenes AP1 after 20 hrs; assay type: functional; settings: AP1, 20 h; summary of the method: as §1
Staphylococcus aureus [13] = assay: Antibacterial activity against exponentially growing Staphylococcus aureus ATCC 29213 at 0.002 ug/ml after 3 hrs by viable count susceptibility assay; assay type: functional, organism-based
Summary of the method: (§2)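 Cells grown overnight in Todd-Hewitt broth at 37°C with 5% CO2, subcultured to OD620 0.4, washed twice and diluted 1,000-fold in 10 mM Tris-HCl pH 7.5, 5 mM glucose, 10% Todd-Hewitt. Stopped with ice-cold buffer; duplicate plating on Todd-Hewitt agar for viable counts.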

Streptococcus pyogenes [14] = assay: Antibacterial activity against exponentially growing Streptococcus pyogenes AP1 at 0.2 ug/ml after 3 hrs by viable count susceptibility assay; assay type: functional, organism-based; summary of the method: as §2
Streptococcus pyogenes [15] = assay: Antibacterial activity against 2.5 x 10^6 CFU Streptococcus pyogenes AP1-infected BALB/c mouse assessed as protection against bacterial dissemination in spleen at 100 ug, ip administered 6 hrs after bacterial infection and measured after 24 hrs postinfection; assay type: functional, organism-based
Streptococcus pyogenes [16] = assay: Antibacterial activity against 1 x 10^7 CFU Streptococcus pyogenes AP1-infected BALB/c mouse assessed as survival at 100 ug, ip after 5 days; assay type: functional
Summary of the method: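 Adult female BALB/c mice (~20 g), six per group, given ip 1 x 10^7 CFU of mid-exponential S. pyogenes AP1 (OD620 0.5, washed, in PBS). 6 h later, ip 100 µg drug or 100 µl PBS. Survival followed at regular intervals. Survivors sacrificed at 5 days. Inoculum checked by blood-agar colony counts.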

[17] = substrate: Nc1ccn([C@@H]2O[C@H](CO)[C@@H](O)C2(F)F)c(=O)n1; assay: (§3) Activity of Staphylococcus aureus CCM 885 recombinant deoxyadenosine kinase
Summary of the method: (§4)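 Recombinant S. aureus kinase cut from a GST fusion (pGEX-2T, E. coli BL21) by thrombin. Initial velocities taken from four time samples in a DE-81 filter-paper assay with tritiated substrates at varied concentrations. Fits by nonlinear regression to Michaelis-Menten, or to the substrate-inhibition equation where needed.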

[18] = substrate: Nc1ccn([C@H]2C[C@H](O)[C@@H](CO)O2)c(=O)n1; assay: as §3; summary of the method: as §4
[19] = substrate: Nc1ncnc2c1ncn2[C@H]1C[C@H](O)[C@@H](CO)O1; assay: as §3; summary of the method: as §4
[20] = substrate: Nc1ccn([C@@H]2O[C@H](CO)[C@@H](O)C2(F)F)c(=O)n1; assay: (§5) Ratio of kcat to Km for Staphylococcus aureus CCM 885 recombinant deoxyadenosine kinase; summary of the method: as §4
[21] = substrate: Nc1ccn([C@H]2C[C@H](O)[C@@H](CO)O2)c(=O)n1; assay: as §5; summary of the method: as §4
[22] = substrate: Nc1ncnc2c1ncn2[C@H]1C[C@H](O)[C@@H](CO)O1; assay: as §5; summary of the method: as §4
[23] = substrate: Cc1cn([C@H]2C[C@H](N=[N+]=[N-])[C@@H](CO)O2)c(=O)[nH]c1=O; assay: (§6) Activity of Staphylococcus aureus CCM 885 recombinant thymidine kinase
Summary of the method: (§7)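 GST-fused SaTK expressed in E. coli BL21 (100 µM IPTG, 6 h at 25°C), purified on glutathione-Sepharose and cleaved from GST with thrombin. Initial velocities from four time samples, DE-81 filter-paper assay with tritium-labeled deoxyribonucleoside substrates at various concentrations. Michaelis-Menten nonlinear regression.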

[24] = substrate: Cc1cn([C@H]2C[C@H](O)[C@@H](CO)O2)c(=O)[nH]c1=O; assay: as §6; summary of the method: as §7
[25] = substrate: Cc1cn([C@H]2C[C@H](N=[N+]=[N-])[C@@H](CO)O2)c(=O)[nH]c1=O; assay: (§8) Ratio of kcat to Km for Staphylococcus aureus CCM 885 recombinant thymidine kinase; summary of the method: as §7
[26] = substrate: Cc1cn([C@H]2C[C@H](O)[C@@H](CO)O2)c(=O)[nH]c1=O; assay: as §8; summary of the method: as §7
[27] = substrate: Nc1nc(O)c2ncn([C@H]3C[C@H](O)[C@@H](CO)O3)c2n1; assay: Activity of Staphylococcus aureus CCM 885 recombinant deoxyguanosine kinase; summary of the method: as §4
[28] = substrate: Nc1nc(O)c2ncn([C@H]3C[C@H](O)[C@@H](CO)O3)c2n1; assay: Ratio of kcat to Km for Staphylococcus aureus CCM 885 recombinant deoxyguanosine kinase; summary of the method: as §4

Row | Molecule | MIC (Escherichia coli [1]) [µM] | MIC (Streptococcus sp. [2]) [µM] | MIC (Streptococcus sp. [3]) [µM] | MIC (Streptococcus sp. [4]) [µM] | MIC (Staphylococcus aureus [5]) [µM] | MIC (Staphylococcus aureus [6]) [µM] | other results
1 | Nc1nc(F)nc2c1ncn2[C@@H]1O[C@H](CO)[C@@H](O)[C@@H]1O [FLUDARABINE] | > 100 | > 100 | > 100 | > 100 | > 100 | > 100 | 
2 | O=c1[nH]c(=O)n([C@H]2C[C@H](O)[C@@H](CO)O2)cc1F [FLOXURIDINE] | 1 (≈ 0.246 µg/mL) | 0.1 (≈ 0.0246 µg/mL) | 0.316 (≈ 0.0778 µg/mL) | 10 (≈ 2.46 µg/mL) | 0.01 (≈ 0.00246 µg/mL) | 0.00316 (≈ 0.000778 µg/mL) | 
3 | CCc1cn([C@H]2C[C@H](O)[C@@H](CO)O2)c(=O)[nH]c1=O [EDOXUDINE] | > 316 | > 316 | > 316 | > 316 | > 316 | > 316 | 
4 | Nc1nc(Cl)nc2c1ncn2[C@H]1C[C@H](O)[C@@H](CO)O1 [CLADRIBINE] | > 100 | 100 (≈ 28.6 µg/mL) | 100 (≈ 28.6 µg/mL) | 100 (≈ 28.6 µg/mL) | > 100 | > 100 | 
5 | Cc1cn([C@H]2C[C@H](N=[N+]=[N-])[C@@H](CO)O2)c(=O)[nH]c1=O [ZIDOVUDINE] | 10 (≈ 2.67 µg/mL) | 316 (≈ 84.4 µg/mL) | > 316 | > 316 | > 316 | > 316 | MIC (Escherichia coli [7]): 0.0316 µM; MIC (Escherichia coli [8]): 0.01 µM; Activity (Escherichia coli [9]): inactive; Activity (Escherichia coli [10]): inactive; Activity (Escherichia coli [11]): inactive
6 | Nc1ccn([C@@H]2O[C@H](CO)[C@@H](O)C2(F)F)c(=O)n1 [GEMCITABINE] | > 1000 | 0.01 (≈ 0.00263 µg/mL) | 0.0316 (≈ 0.00832 µg/mL) | 0.1 (≈ 0.0263 µg/mL) | 0.1 (≈ 0.0263 µg/mL) | 0.1 (≈ 0.0263 µg/mL) | MIC (Streptococcus pyogenes [12]): 0.1 µM (≈ 0.0263 µg/mL); Activity (Staphylococcus aureus [13]): Active; Activity (Streptococcus pyogenes [14]): Active; Activity (Escherichia coli [7]): inactive; Activity (Escherichia coli [8]): inactive; MIC (Escherichia coli [9]): 0.001 µM; Activity (Escherichia coli [10]): inactive; MIC (Escherichia coli [11]): 0.0316 µM; Activity (Streptococcus pyogenes [15]): Active; Activity (Streptococcus pyogenes [16]): 83%
7 | Nc1ccn([C@@H]2O[C@H](CO)[C@@H](O)[C@@H]2O)c(=O)n1 [CYTARABINE] | > 1000 | > 1000 | > 1000 | > 1000 | > 1000 | > 1000 | 
8 | B1 |  |  |  |  |  |  | Km [17]: 192 µM; Vmax [17]: 0.43 U/mg; kcat [17]: 0.19 s⁻¹; Km [18]: 34.4 µM; Vmax [18]: 1.3 U/mg; kcat [18]: 0.56 s⁻¹; Km [19]: 29.2 µM; Vmax [19]: 4.1 U/mg; kcat [19]: 1.82 s⁻¹; kcat/Km [20]: 9.81 ×10² /M/s; kcat/Km [21]: 1.62 ×10⁴ /M/s; kcat/Km [22]: 6.22 ×10⁴ /M/s
9 | B2 |  |  |  |  |  |  | Km [23]: 11.6 µM; Vmax [23]: 4 U/mg; kcat [23]: 1.48 s⁻¹; Km [24]: 2.8 µM; Vmax [24]: 1.2 U/mg; kcat [24]: 0.44 s⁻¹; kcat/Km [25]: 1.29 ×10⁵ /M/s; kcat/Km [26]: 1.6 ×10⁵ /M/s
10 | B3 |  |  |  |  |  |  | Km [27]: 1.1 µM; Vmax [27]: 1.4 U/mg; kcat [27]: 0.57 s⁻¹; kcat/Km [28]: 5.17 ×10⁵ /M/s
